Assay results: ChEMBL document CHEMBL2146363, “Allylic thiocyanates as a new class of antitubercular agents” (Bioorg Med Chem Lett, 2012)
Values after ≈ are worked out from the molar mass of the structure shown.

Columns and labels:
[1] = test system: Mycobacterium tuberculosis; test: Antitubercular activity against Mycobacterium tuberculosis H37Rv in GAS medium after 4 days by microplate alamar blue assay; format: functional; details: 96 h
How it was run: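 Replicating M. tuberculosis H37Rv grown in GAS (glycerol–alanine–salts) medium. MIC determined by microplate Alamar Blue assay (MABA).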

[2] = test system: Mycobacterium tuberculosis; test: Antitubercular activity against Mycobacterium tuberculosis H37Rv in 7H12 medium after 4 days by microplate alamar blue assay; format: functional; details: 96 h
How it was run: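 Replicating M. tuberculosis H37Rv tested in Middlebrook 7H12 medium, which lacks glycerol and uses palmitic acid as carbon source. MIC read by microplate Alamar Blue assay (MABA).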

[3] = test system: Mycobacterium tuberculosis; test: Antitubercular activity against Mycobacterium tuberculosis H37Rv in 7H12 medium incubated for 10 days in anaerobic condition followed by incubation for 48 hrs in aerobic condition by low oxygen recovery assay; format: functional
How it was run: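 Non-replicating M. tuberculosis H37Rv tested in 7H12 medium (palmitic acid carbon source, no glycerol) under low-oxygen conditions by the low-oxygen-recovery assay (LORA), which models persistence or latency. Read-out is MIC.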

Vero = test: Cytotoxicity against african green monkey Vero cells after 72 hrs by MTS assay; format: cell-based; details: Chlorocebus sabaeus
How it was run: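 African green monkey kidney VERO cell line; toxicity read as half-maximal inhibitory concentration (IC50). Each reported value is the average of three individual measurements, rounded to the nearest dilution.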

[4] = Selectivity ratio of IC50 for african green monkey Vero cells to MIC for Mycobacterium tuberculosis H37Rv in GAS medium; format: functional

| SMILES | MIC [1] | other results |
| --- | --- | --- |
| COC(=O)/C(=C/c1ccccc1)CSC(=N)Nc1ccccc1 | 16 µM (≈ 5.22 µg/mL) |  |
| COC(=O)/C(=C/c1ccc([N+](=O)[O-])cc1)CN=[N+]=[N-] | 4 µM (≈ 1.05 µg/mL) | MIC [2]: > 32 µM; MIC [3]: 16 µM (≈ 4.2 µg/mL); IC50 (Vero): > 64 µM |
| COC(=O)/C(=C/c1ccccc1[N+](=O)[O-])CN=[N+]=[N-] | 64 µM (≈ 16.8 µg/mL) |  |
| COC(=O)/C(=C/C=C/c1ccccc1)CN=[N+]=[N-] | 64 µM (≈ 15.6 µg/mL) |  |
| COC(=O)/C(=C/c1ccc2c(c1)OCO2)CN=[N+]=[N-] | 64 µM (≈ 16.7 µg/mL) |  |
| COC(=O)/C(=C/c1ccc(OC)cc1)CN=[N+]=[N-] | > 128 µM |  |
| COC(=O)/C(=C/c1ccccc1)CN=[N+]=[N-] | > 128 µM |  |
| COC(=O)/C(=C/c1ccc2ccccc2c1)CN=[N+]=[N-] | > 128 µM |  |
| COC(=O)/C(=C/c1ccc(Cl)cc1)CN=[N+]=[N-] | > 128 µM |  |
| COC(=O)/C(=C/c1ccccc1Cl)CN=[N+]=[N-] | > 128 µM |  |
| COC(=O)/C(=C/c1ccc(Cl)cc1Cl)CN=[N+]=[N-] | > 128 µM |  |
| COC(=O)/C(=C/c1ccc([N+](=O)[O-])cc1)CSC#N | > 128 µM |  |
| COC(=O)/C(=C/c1ccccc1[N+](=O)[O-])CSC#N | 8 µM (≈ 2.23 µg/mL) |  |
| COC(=O)/C(=C/C=C/c1ccccc1)CSC#N | > 128 µM |  |
| COC(=O)/C(=C/c1ccc2c(c1)OCO2)CSC#N | > 128 µM |  |
| COC(=O)/C(=C/c1ccc(OC)cc1)CSC#N | 16 µM (≈ 4.21 µg/mL) |  |
| COC(=O)/C(=C/c1ccc(OC)c(OC)c1)CSC#N | 16 µM (≈ 4.69 µg/mL) |  |
| COC(=O)/C(=C/c1ccccc1)CSC#N | 1 µM (≈ 0.233 µg/mL) |  |
| COC(=O)/C(=C/c1ccc2ccccc2c1)CSC#N | 0.25 µM (≈ 0.0708 µg/mL) | MIC [2]: 32 µM (≈ 9.07 µg/mL); MIC [3]: 16 µM (≈ 4.53 µg/mL); IC50 (Vero): 32 µM; Selectivity ratio [4]: >100 |
| COC(=O)/C(=C/c1ccc(C)cc1)CSC#N | 0.5 µM (≈ 0.124 µg/mL) | MIC [2]: 8 µM (≈ 1.98 µg/mL); MIC [3]: 16 µM (≈ 3.96 µg/mL); IC50 (Vero): 32 µM |
| COC(=O)/C(=C/c1ccc(Cl)cc1)CSC#N | 0.25 µM (≈ 0.0669 µg/mL) | MIC [2]: 8 µM (≈ 2.14 µg/mL); MIC [3]: 8 µM (≈ 2.14 µg/mL); IC50 (Vero): 16 µM |

| SMILES | MIC [1] | other results |
| --- | --- | --- |
| COC(=O)/C(=C/c1ccccc1Cl)CSC#N | > 128 µM |  |
| COC(=O)/C(=C/c1ccc(Cl)cc1Cl)CSC#N | > 128 µM |  |
| COC(=O)/C(=C/c1ccccc1Br)CSC#N | 0.25 µM (≈ 0.078 µg/mL) | MIC [2]: 8 µM (≈ 2.5 µg/mL); MIC [3]: 4 µM (≈ 1.25 µg/mL); IC50 (Vero): 32 µM; Selectivity ratio [4]: >100 |
| COC(=O)/C(=C/c1ccc(Br)cc1)CSC#N | 0.25 µM (≈ 0.078 µg/mL) | MIC [2]: 16 µM (≈ 5 µg/mL); MIC [3]: 16 µM (≈ 5 µg/mL); IC50 (Vero): 32 µM; Selectivity ratio [4]: >100 |
| COC(=O)/C(=C/c1ccc(F)cc1)CSC#N | 0.5 µM (≈ 0.126 µg/mL) | MIC [2]: 16 µM (≈ 4.02 µg/mL); MIC [3]: 16 µM (≈ 4.02 µg/mL); IC50 (Vero): 32 µM |
| COC(=O)/C(=C/c1ccc([N+](=O)[O-])cc1)CSC(=N)N | 8 µM (≈ 2.36 µg/mL) | MIC [2]: 64 µM (≈ 18.9 µg/mL) |
| COC(=O)/C(=C/c1ccc2c(c1)OCO2)CSC(=N)N | > 128 µM |  |
| COC(=O)/C(=C/c1ccc(OC)cc1)CSC(=N)N | 32 µM (≈ 8.97 µg/mL) |  |
| COC(=O)/C(=C/c1ccccc1)CSC(=N)N | 64 µM (≈ 16 µg/mL) |  |
| COC(=O)/C(=C/c1ccccc1Cl)CSC(=N)N | > 128 µM |  |
| COC(=O)/C(=C/c1ccc([N+](=O)[O-])cc1)CSC(=N)Nc1ccccc1 | 4 µM (≈ 1.49 µg/mL) | MIC [2]: > 32 µM; MIC [3]: > 64 µM; IC50 (Vero): > 64 µM |
| COC(=O)/C(=C/c1cccc([N+](=O)[O-])c1)CSC(=N)Nc1ccccc1 | 16 µM (≈ 5.94 µg/mL) |  |
| COC(=O)/C(=C/c1ccccc1[N+](=O)[O-])CSC(=N)Nc1ccccc1 | 16 µM (≈ 5.94 µg/mL) |  |
| COC(=O)/C(=C/c1ccc2c(c1)OCO2)CSC(=N)Nc1ccccc1 | 16 µM (≈ 5.93 µg/mL) |  |
| COC(=O)/C(=C/c1ccc(OC)cc1)CSC(=N)Nc1ccccc1 | 16 µM (≈ 5.7 µg/mL) |  |
| COC(=O)/C(=C/c1ccc(C)cc1)CSC(=N)Nc1ccccc1 | 16 µM (≈ 5.45 µg/mL) |  |
| COC(=O)/C(=C/c1ccc(Cl)cc1)CSC(=N)Nc1ccccc1 | 8 µM (≈ 2.89 µg/mL) |  |
| COC(=O)/C(=C/c1ccc(F)cc1)CSC(=N)Nc1ccccc1 | 8 µM (≈ 2.76 µg/mL) |  |
| COC(=O)/C(=C/c1ccccc1)CS/C(=N\C(C)=O)NC(C)=O | 32 µM (≈ 10.7 µg/mL) |  |
| COC(=O)/C(=C/c1ccccc1Cl)CS/C(=N\C(C)=O)NC(C)=O | 32 µM (≈ 11.8 µg/mL) |  |
